# Data from ChEMBL document CHEMBL1123409, “Analogues of platelet activating factor. 4. Some modifications of the phosphocholine moiety” (J Med Chem, 1986).
# Columns and labels:
# Oryctolagus cuniculus [1] = organism: Oryctolagus cuniculus; assay: The maximum aggregation response observed at 1e-5 M concentration of the compound; assay type: functional
# Rattus norvegicus = assay: Intravenous dose required to decrease mean arterial blood pressure (MABP) 50 mm Hg; assay type: functional
# Summary of the method: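 Spontaneously hypertensive rats, dosed intravenously. The dose that lowers mean arterial blood pressure by 50 mm Hg is read from the dose-response curve.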
# [2] = The ratio of (MABP / Platelet EC 50) x 10^-8
# Oryctolagus cuniculus [3] = organism: Oryctolagus cuniculus; assay: The maximum aggregation response observed at 1.6e-4 M concentration of the compound; assay type: functional
# Oryctolagus cuniculus [4] = organism: Oryctolagus cuniculus; assay: Effective concentration required to produce 50% of maximum aggregation of platelets; assay type: functional, organism-based
# Summary of the method: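 Aggregation tested in rabbit platelet-rich plasma. In each experiment, a dose-response curve was built from six to eight doses spanning 10^-9 to 10^-4 M, with three to four replicates per dose level. EC50 is the molar concentration giving 50% of that analogue's own maximum aggregation response.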
# Oryctolagus cuniculus [5] = organism: Oryctolagus cuniculus; assay: The maximum aggregation response observed at 1.48e-5 M concentration of the compound; assay type: functional
# Oryctolagus cuniculus [6] = organism: Oryctolagus cuniculus; assay: The maximum aggregation response observed at 1.7e-4M concentration of the compound; assay type: functional
# Oryctolagus cuniculus [7] = organism: Oryctolagus cuniculus; assay: The maximum aggregation response observed at 1.8e-4 M concentration of the compound; assay type: functional
# Oryctolagus cuniculus [8] = organism: Oryctolagus cuniculus; assay: The maximum aggregation response observed at 6.8e-6 M concentration of the compound; assay type: functional
# Oryctolagus cuniculus [9] = organism: Oryctolagus cuniculus; assay: The maximum aggregation response observed at 1e-6 M concentration of the compound; assay type: functional
# Oryctolagus cuniculus [10] = organism: Oryctolagus cuniculus; assay: The maximum aggregation response observed at 1.7e-4 M concentration of the compound; assay type: functional
# Oryctolagus cuniculus [11] = organism: Oryctolagus cuniculus; assay: The maximum aggregation response observed at 5e-5 M concentration of the compound; assay type: functional
# [12] = The ratio of (MABP / Platelet EC 50) x 100; assay type: functional
Structure (SMILES),Dose (Rattus norvegicus) [µg/kg],Ratio [2],further results
CCCCCCCCCCCCCCCCOCC(COP(=O)([O-])OC(C)C[N+](C)(C)C)OC(C)=O (stereo not given),1.16,0.28,Max aggregation response (Oryctolagus cuniculus [1]): 74
CCCCCCCCCCCCCCCCOCC(COP(=O)([O-])OCCCCCCCCCC[N+](C)(C)C)OC(C)=O (stereo not given),>4000,–,Max aggregation response (Oryctolagus cuniculus [3]): 18; EC50 (Oryctolagus cuniculus [4]): 59 µM
CCCCCCCCCCCCCCCCCCOCC(COP(=O)([O-])OCC[N+](C)(C)C)OC(C)=O (stereo not given),3.17,1.34,Max aggregation response (Oryctolagus cuniculus [5]): 75
CCCCCCCCCCCCCCCCOCC(COP(=O)([O-])OCCCCCCCC[N+](C)(C)C)OC(C)=O (stereo not given),>4000,–,Max aggregation response (Oryctolagus cuniculus [6]): 41; EC50 (Oryctolagus cuniculus [4]): 37 µM
CCCCCCCCCCCCCCCCCCOCC(COP(=O)([O-])OCCCC[N+](C)(C)C)OC(C)=O (stereo not given),15.85,0.36,Max aggregation response (Oryctolagus cuniculus [1]): 71
CCCCCCCCCCCCCCCCOCC(COP(=O)([O-])OCCCC[N+](C)(C)C)OC(C)=O (stereo not given),4.84,0.65,Max aggregation response (Oryctolagus cuniculus [7]): 68
CCCCCCCCCCCCCCCCOCC(COP(=O)([O-])OCC[N+](C)(C)C)OC(C)=O (stereo not given) [PLATELET ACTIVATING FACTOR],1.25,0.47,Max aggregation response (Oryctolagus cuniculus [8]): 71
CCCCCCCCCCCCCCCCOCC(COP(=O)([O-])OCC(C)[N+](C)(C)C)OC(C)=O (stereo not given),0.15,0.47,Max aggregation response (Oryctolagus cuniculus [9]): 66
CCCCCCCCCCCCCCCCOCC(COP(=O)([O-])OCCCCCC[N+](C)(C)C)OC(C)=O (stereo not given),164.9,0.06,Max aggregation response (Oryctolagus cuniculus [10]): 35; EC50 (Oryctolagus cuniculus [4]): 27 µM
CCCCCCCCCCCCCCCCCCOCC(COP(=O)([O-])CC[N+](C)(C)C)OC(C)=O (stereo not given),76.54,3.83,Max aggregation response (Oryctolagus cuniculus [1]): 82
CCCCCCCCCCCCCCCCOCC(COP(=O)([O-])Oc1cccc(C[N+](C)(C)C)c1)OC(C)=O (stereo not given),1.36,0.23,Max aggregation response (Oryctolagus cuniculus [11]): 64
CCCCCCCCCCCCCCCCOCC(COP(=O)([O-])OCCC[N+](C)(C)C)OC(C)=O (stereo not given),1.43,0.57,Max aggregation response (Oryctolagus cuniculus [9]): 65
CCCCCCCCCCCCCCCCOCC(COP(=O)([O-])OCC(c1ccccc1)[N+](C)(C)C)OC(C)=O (stereo not given),3.93,–,Max aggregation response (Oryctolagus cuniculus [11]): 69; Ratio [12]: 0.06
